The record followed here is ChEMBL document CHEMBL1142086, “Flavonoid dimers as bivalent modulators for pentamidine and sodium stiboglucanate resistance in leishmania” (Antimicrob Agents Chemother, 2007).

In general, pIC50 refers to −log10 of the IC50, conventionally taken in molar units. For orientation: pEC50 means −log10 of the EC50, conventionally taken in molar units.

For data set [1], the system named is Leishmania donovani. The data set can be described thus: Cytotoxicity against wild-type Leishmania donovani LdAG83 by MTS assay. The class given is organism-based. The following applies: AG83. In a few lines: (§1)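 Promastigotes in Schneider's Drosophila medium (pH 6.9) with 10% heat-inactivated FCS, 4 mM glutamine and gentamicin at 27°C. Seeded at 10^5 cells/well, exposed to a range of modulator concentrations (up to 200 μM) for 72 h at 27°C. MTS/PMS added, 4 h colour development, OD 490 nm. Survival expressed relative to untreated wells; ≥2 independent experiments in triplicate.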
(In general: Tetrazolium assays rely on reduction of a dye to a coloured formazan, in cell work by metabolically active cells.)

Data set [2] concerns Leishmania enriettii. The data set can be described thus: Cytotoxicity against pentamidine-resistant Leishmania enriettii LePentR50 by MTS assay. The class given is organism-based. In a few lines:
as §1

For data set [3], the system named is Leishmania donovani. The experiment in a line: Cytotoxicity against SSG-resistant Leishmania donovani Ld39 by MTS assay. The class given is organism-based. In a few lines: as §1
The test system of data set [4] is Leishmania enriettii. The data set can be described thus: Cytotoxicity against drug-resistant Leishmania enriettii LePentR50 at 60 uM after 3 hrs. To be noted: in vitro. The class given is organism-based.
The nature of data set [5]: Resistance reversal as >50% reduction in pentamidine IC50 in Leishmania enriettii LeV160 overexpressing LeMDR1 by MTS assay. The class given is functional. The method, boiled down: (§2)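 L. enriettii promastigotes are wild type, LeMDR1−/− (no drug in culture) or LeV160 (maintained in 160 μg/ml vinblastine). Seeded at 10^5 cells/well with graded pentamidine plus 6 μM modulator for 72 h at 27°C. MTS read-out at 490 nm gives the pentamidine IC50. Three independent experiments in triplicate.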

The nature of data set [6]: Resistance reversal as >50% reduction in SSG IC50 in drug-resistant Leishmania donovani Ld39 by MTS assay. The class given is functional. The method, boiled down: (§3)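 Promastigotes seeded at 10^5 cells/well and incubated 72 h at 27°C with serial concentrations of SSG (L. donovani) or pentamidine (L. enriettii LePentR50), each with 6 μM modulator or DMSO solvent control. Survival read by MTS/PMS at 490 nm after 4 h. […] Triplicates per concentration.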

The test system of data set [7] is Leishmania donovani. The data set can be described thus: Increase of SSG accumulation in drug-resistant Leishmania donovani Ld2001 at 30 uM relative to LdAG83 cells. The class given is functional, organism-based. The method, boiled down: (§4)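 Axenic amastigotes made by shifting 4-day promastigotes into supplemented M199 at 37°C for 24 h. 1 ml (2 × 10^8 cells/ml) incubated with 0.05 mM SSG plus modulator (0, 30, 60 μM) for 3 h at 37°C. After PBS washes, cells digested in nitric acid. Total Sb measured by ICP-MS (m/z 121/123, In internal standard), in nmol/mg protein. Expressed as % of LdAG83; triplicates, two experiments.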

Data set [8] is described as follows: Resistance reversal as >50% reduction in SSG IC50 in wild-type Leishmania donovani LdAG83 by MTS assay. The class given is functional. In a few lines: as §3
Data set [9] is described as follows: Effect on modulating pentamidine-resistance of Leishmania enriettii LePentR50 assessed as decrease in survival after 72 hrs by MTS. The class given is functional. The method, boiled down:
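LePentR50 promastigotes seeded at 10^5 cells/well, exposed 72 h at 27°C to graded modulator alone or with 60 μg/ml pentamidine. MTS survival as percentage of untreated. […] Triplicates, three repeats.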

Data set [10] concerns Leishmania enriettii. The data set can be described thus: Increase of pentamidine accumulation in drug-resistant Leishmania enriettii LePentR50 promastigotes at 30 uM after 3 hrs. The class given is functional, organism-based. In a few lines: (§5)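 4-day-old LePentR50 promastigotes (2 × 10^8 cells/ml, 1 ml) incubated with 0.84 mM pentamidine plus modulator (0, 15, 30, 60 μM) for 3 h at 27°C in the dark. Cells washed with cold PBS and lysed in 75% acetonitrile by freeze-thaw. Pentamidine quantified by ion-pair C18 HPLC at 265 nm against a standard curve and expressed per mg protein. Triplicates, repeated twice.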

A short description of data set [11]: Effect on modulating SSG-resistance of Leishmania donovani Ld39 promastigotes assessed as reversal of resistance at 6 uM after 72 hrs by MTS. The class given is functional. The method, boiled down:
(§6)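 Ld39 or LdAG83 promastigotes seeded at 10^5 cells/well with serial SSG dilutions plus modulator (0, 1, 2, 4, 6 μM) for 72 h at 27°C. SSG concentrations differ between the two strains. Percentage survivors by MTS. Triplicate points, three separate experiments.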

Data set [12] is described as follows: Resistance reversal as >50% reduction in pentamidine IC50 in wild-type Leishmania enriettii by MTS assay. The class given is functional. The method, boiled down:
as §2

For data set [13], the system named is Leishmania donovani. The experiment in a line: Increase of SSG accumulation in drug-resistant Leishmania donovani Ld2001 at 60 uM relative to LdAG83 cells. The class given is functional, organism-based. The method, boiled down: as §4
The test system of data set [14] is Leishmania donovani. The data set can be described thus: Cytotoxicity against wild-type Leishmania donovani at 60 uM after 3 hrs. The class given is organism-based. The following applies: in vitro.
Data set [15] has as its system Leishmania donovani. The experiment in a line: Increase of SSG accumulation in drug-resistant Leishmania donovani Ld39 at 30 uM relative to LdAG83 cells. The class given is functional, organism-based. The method, boiled down: as §4
Data set [16] has as its system Leishmania donovani. The data set can be described thus: Increase of SSG accumulation in drug-resistant Leishmania donovani Ld39 at 60 uM relative to LdAG83 cells. The class given is functional, organism-based. The method, boiled down:
as §4

The subject of data set [17] is Leishmania enriettii. The data set can be described thus: Increase of pentamidine accumulation in drug-resistant Leishmania enriettii LePentR50 promastigotes at 60 uM after 3 hrs. The class given is functional, organism-based. The method, boiled down: as §5
Data set [18] in a line: Toxicity against pentamidine-resistance Leishmania enriettii LePentR50 upto 6 uM.
Data set [19] can be described thus: Resistance reversal as >50% reduction in pentamidine IC50 in Leishmania enriettii LeMDR1-/- by MTS assay. The class given is functional. The method, boiled down:
as §2

Data set [20] concerns Leishmania enriettii. The experiment in a line: Increase of pentamidine accumulation in drug-resistant Leishmania enriettii LePentR50 promastigotes at 15 uM after 3 hrs. The class given is functional, organism-based. The method, boiled down: as §5
A short description of data set [21]: Resistance reversal as >50% reduction in pentamidine IC50 in drug-resistant Leishmania enriettii LePentR50 by MTS assay. The class given is functional. In a few lines: as §3
Data set [22] is described as follows: Effect on modulating drug-resistance of wild type SSG-sensitive Leishmania donovani LdAG83 promastigotes assessed as reversal of resistance at 6 uM after 72 hrs by MTS. The class given is functional. The method, boiled down:
as §6

The nature of data set [23]: Resistance reversal as >50% reduction in SSG IC50 in drug-resistant Leishmania donovani Ld2001 by MTS assay. The class given is functional. The method, boiled down:
as §3

Structures are written as SMILES. pEC50, pIC50: −log10 of the molar value. Activity calls are given as the source filed them. Unless noted, no cut-off for these calls is given here. Some results are limits rather than exact numbers.

`O=c1cc(-c2ccc(O)cc2)oc2cc(O)cc(O)c12` [APIGENIN]: the results for the negative logarithm of the IC50 (pIC50) in the data set with Leishmania donovani [1], in the data set with Leishmania enriettii [2] and in the data set on Leishmania donovani [3] were 4.49, 4.26 and 4.37, respectively.
Turning to `O=c1cc(-c2ccc(OCCOCCOCCO)cc2)oc2cc(O)cc(O)c12`, the pIC50 in the data set with Leishmania donovani [1], in the data set with Leishmania enriettii [2] and in the data set with Leishmania donovani [3] was less than 3.70 throughout.
On to `O=c1cc(-c2ccc(OCCOCCOCCOCCOCCOCCOCCOCCOCCOc3ccc(-c4cc(=O)c5c(O)cc(O)cc5o4)cc3)cc2)oc2cc(O)cc(O)c12`, for which the pIC50 in the data set with Leishmania donovani [1] was 5.00; in the data set on Leishmania donovani [3], 4.85.
In the case of `O=c1cc(-c2ccc(OCCOc3ccc(-c4cc(=O)c5c(O)cc(O)cc5o4)cc3)cc2)oc2cc(O)cc(O)c12`, the pIC50 in the data set with Leishmania donovani [1] was 4.02.
Consider `O=c1cc(-c2ccc(OCCOCCOCCOCCOc3ccc(-c4cc(=O)c5c(O)cc(O)cc5o4)cc3)cc2)oc2cc(O)cc(O)c12`, for which the Activity entry in the data set with Leishmania enriettii [4] and with Leishmania donovani [14] was “Not Active” throughout. Besides, the Resistance reversal result in data set [5], in [6], in data set [12], in [19], in data set [21] and in data set [23] was “Active” in each case. The Drug uptake with Leishmania donovani [7] is 83%; in the data set with Leishmania enriettii [10] it was 4.69 µM; in the data set on Leishmania donovani [13], 69%; in the data set on Leishmania donovani [15], 74%; in the data set with Leishmania donovani [16], 90%; with Leishmania enriettii [17], 26.6 µM. Moreover, the Drug uptake in the data set with Leishmania enriettii [20] was 2.95 µM. Also, the Resistance reversal result in [8] and in data set [22] was “inactive” each time. In data set [9], the pEC50 was 6.03. Further, the Resistance reversal entry in data set [11] was “Dose-dependent effect”. Also, the pIC50 in the data set with Leishmania donovani [1] is 5.15; in the data set on Leishmania enriettii [2] it was less than 3.70; with Leishmania donovani [3] it was 5.00. In data set [18], the Toxicity result is reported as “Not Toxic”.
Take `O=c1cc(-c2ccc(OCCOCCOCCOc3ccc(-c4cc(=O)c5c(O)cc(O)cc5o4)cc3)cc2)oc2cc(O)cc(O)c12`: the Resistance reversal result in data set [5], in data set [6], in [19], in data set [21] and in [23] was “Active” each time. In data set [8], the Resistance reversal entry was “inactive”. Further, the pEC50 in [9] was 5.73. The Resistance reversal result in data set [11] was “Dose-dependent effect”. For the same compound, the pIC50 was 5.10 in the data set on Leishmania donovani [1] and 4.96 in the data set on Leishmania donovani [3].
Consider `O=c1cc(-c2ccc(OCCOCCOCCOCCOCCOCCOCCOCCOc3ccc(-c4cc(=O)c5c(O)cc(O)cc5o4)cc3)cc2)oc2cc(O)cc(O)c12`, for which the pIC50 in the data set on Leishmania donovani [1] was 4.92; in the data set with Leishmania donovani [3] it was 4.85.
`O=c1cc(-c2ccc(OCCOCCOCCOCCOCCOc3ccc(-c4cc(=O)c5c(O)cc(O)cc5o4)cc3)cc2)oc2cc(O)cc(O)c12`: the figures for the pIC50 in the data set with Leishmania donovani [1], in the data set on Leishmania enriettii [2] and in the data set on Leishmania donovani [3] were 4.52, 4.15 and 4.38, respectively.
With `O=c1cc(-c2ccc(OCCOCCOCCOCCOCCOCCOCCOCCOCCOCCOCCOCCOCCOc3ccc(-c4cc(=O)c5c(O)cc(O)cc5o4)cc3)cc2)oc2cc(O)cc(O)c12`, the results for the pIC50 in the data set on Leishmania donovani [1] and in the data set on Leishmania donovani [3] were 4.30 and 4.22, respectively.
Turning to `O=c1cc(-c2ccc(OCCOCCOCCOCCOCCOCCOCCOCCOCCOCCOc3ccc(-c4cc(=O)c5c(O)cc(O)cc5o4)cc3)cc2)oc2cc(O)cc(O)c12`, the pIC50 with Leishmania donovani [1] and in the data set with Leishmania donovani [3] was less than 3.70 in each case.
On to `O=c1cc(-c2ccc(OCCOCCOCCOCCOCCOCCOc3ccc(-c4cc(=O)c5c(O)cc(O)cc5o4)cc3)cc2)oc2cc(O)cc(O)c12`, for which the results for the pIC50 in the data set with Leishmania donovani [1], with Leishmania enriettii [2] and with Leishmania donovani [3] were 4.96, 4.40 and 4.89, respectively.
